# According to ChEMBL document CHEMBL1140782, “Nitrogen-appended N-alkylsulfonamides as inhibitors of gamma-secretase” (Bioorg Med Chem Lett, 2008):
# Tested on: Mus musculus
# Experiment: Reduction of amyloid beta levels in Tg2576 beta-APP-Swedish transgenic mouse at 500 umol/kg, po after 3 hrs
# Type: functional
# Design: scale not given: the % may be the effect or the level left
# Settings: not given
row,SMILES,Activity [%]
1,CCC[C@@H](C)N(c1cc(Cl)ccc1CO)S(=O)(=O)c1ccc(Cl)cc1,25

# Target: Gamma-secretase
# Experiment: Inhibition of human gamma secretase in H4 cells assessed as reduction of amyloid beta-40 levels
# Type: cell-based
# Settings: not given
# In short: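 Cells were plated in 96 wells and allowed to attach. Medium was then replaced with Ultraculture containing compound at a final 1% DMSO, and cells were incubated overnight. Aβ40 in the conditioned medium was measured by sandwich ELISA, using a C-terminal Aβ40-specific monoclonal capture antibody and an HRP-labelled N-terminal Aβ monoclonal antibody for detection.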
row,IC50 [nM],SMILES
1,0.75,Cc1nnnn1CCC[C@@H](C)N(c1cc(Cl)ccc1CO)S(=O)(=O)c1ccc(Cl)cc1
2,5.6,C[C@H](CCCn1nnc(N(C)C)n1)N(c1cc(Cl)ccc1CO)S(=O)(=O)c1ccc(Cl)cc1
3,850,C=C(Cl)CN(c1cc(Cl)ccc1CO)S(=O)(=O)c1ccc(C)cc1
4,7.3,CC(=O)NCCC[C@@H](C)N(c1cc(Cl)ccc1CO)S(=O)(=O)c1ccc(Cl)cc1
5,0.23,C[C@H](CCCNS(C)(=O)=O)N(c1cc(Cl)ccc1CO)S(=O)(=O)c1ccc(Cl)cc1
6,36,C[C@H](CCCNc1ccccc1)N(c1cc(Cl)ccc1CO)S(=O)(=O)c1ccc(Cl)cc1
7,84,C[C@H](CCCN1CCc2ccccc2C1)N(c1cc(Cl)ccc1CO)S(=O)(=O)c1ccc(Cl)cc1
8,4.8,C[C@H](CCCn1cncn1)N(c1cc(Cl)ccc1CO)S(=O)(=O)c1ccc(Cl)cc1
9,14,CC(C)C(=O)NCCC[C@@H](C)N(c1cc(Cl)ccc1CO)S(=O)(=O)c1ccc(Cl)cc1
10,2.9,C[C@H](CCCNC(=O)[C@@H](O)c1ccccc1)N(c1cc(Cl)ccc1CO)S(=O)(=O)c1ccc(Cl)cc1
11,7.4,C[C@H](CCCNS(=O)(=O)c1ccccc1)N(c1cc(Cl)ccc1CO)S(=O)(=O)c1ccc(Cl)cc1
12,1.1,C[C@H](CCCN1CCCS1(=O)=O)N(c1cc(Cl)ccc1CO)S(=O)(=O)c1ccc(Cl)cc1
13,13,CCC(=O)NCCC[C@@H](C)N(c1cc(Cl)ccc1CO)S(=O)(=O)c1ccc(Cl)cc1
14,6.5,C[C@H](CCCN(C)C)N(c1cc(Cl)ccc1CO)S(=O)(=O)c1ccc(Cl)cc1
15,18,C[C@H](CCCn1cccn1)N(c1cc(Cl)ccc1CO)S(=O)(=O)c1ccc(Cl)cc1
16,6.1,Cc1nnn(CCC[C@@H](C)N(c2cc(Cl)ccc2CO)S(=O)(=O)c2ccc(Cl)cc2)n1
17,29,C[C@H](CCCN1CCN(C)CC1)N(c1cc(Cl)ccc1CO)S(=O)(=O)c1ccc(Cl)cc1
18,0.32,C[C@H](CCCN(C)S(C)(=O)=O)N(c1cc(Cl)ccc1CO)S(=O)(=O)c1ccc(Cl)cc1
19,5.1,C[C@H](CCCNC=O)N(c1cc(Cl)ccc1CO)S(=O)(=O)c1ccc(Cl)cc1
20,0.53,C[C@H](CCCn1nnnc1N(C)C)N(c1cc(Cl)ccc1CO)S(=O)(=O)c1ccc(Cl)cc1

row,IC50 [nM],SMILES
1,6.9,COCC(=O)NCCC[C@@H](C)N(c1cc(Cl)ccc1CO)S(=O)(=O)c1ccc(Cl)cc1
2,288,C[C@H](CCCN)N(c1cc(Cl)ccc1CO)S(=O)(=O)c1ccc(Cl)cc1
3,1.6,C[C@H](CCCNC(=O)[C@H](O)c1ccccc1)N(c1cc(Cl)ccc1CO)S(=O)(=O)c1ccc(Cl)cc1
4,0.51,C[C@H](CCCn1cnnn1)N(c1cc(Cl)ccc1CO)S(=O)(=O)c1ccc(Cl)cc1
5,8.1,C[C@H](CCCNC(=O)CO)N(c1cc(Cl)ccc1CO)S(=O)(=O)c1ccc(Cl)cc1
6,15,C[C@H](CCCn1nnnc1-c1ccccc1)N(c1cc(Cl)ccc1CO)S(=O)(=O)c1ccc(Cl)cc1
7,12,C[C@H](CCCn1nccn1)N(c1cc(Cl)ccc1CO)S(=O)(=O)c1ccc(Cl)cc1
8,29,C[C@H](CCCNC1CCCO1)N(c1cc(Cl)ccc1CO)S(=O)(=O)c1ccc(Cl)cc1 (stereo partly specified)
9,3.1,C[C@H](CCCN1CCOCC1)N(c1cc(Cl)ccc1CO)S(=O)(=O)c1ccc(Cl)cc1
10,61,C[C@H](CCCn1nnc(-c2ccccc2)n1)N(c1cc(Cl)ccc1CO)S(=O)(=O)c1ccc(Cl)cc1
11,26,C[C@H](CCCNC(=O)Cc1ccccc1)N(c1cc(Cl)ccc1CO)S(=O)(=O)c1ccc(Cl)cc1
12,50,C[C@H](CCCN1CCCCC1)N(c1cc(Cl)ccc1CO)S(=O)(=O)c1ccc(Cl)cc1
13,1.2,C[C@H](CCCn1ncnn1)N(c1cc(Cl)ccc1CO)S(=O)(=O)c1ccc(Cl)cc1
14,5,CCC[C@@H](C)N(c1cc(Cl)ccc1CO)S(=O)(=O)c1ccc(Cl)cc1
15,262,CNCCC[C@@H](C)N(c1cc(Cl)ccc1CO)S(=O)(=O)c1ccc(Cl)cc1
16,72,C[C@H](CCCNC(=O)CCc1ccccc1)N(c1cc(Cl)ccc1CO)S(=O)(=O)c1ccc(Cl)cc1
17,0.9,C[C@H](CCCn1ccnn1)N(c1cc(Cl)ccc1CO)S(=O)(=O)c1ccc(Cl)cc1
18,11,C[C@H](CCCn1ccnc1)N(c1cc(Cl)ccc1CO)S(=O)(=O)c1ccc(Cl)cc1
19,15,C[C@H](CCCNC(=O)c1ccccc1)N(c1cc(Cl)ccc1CO)S(=O)(=O)c1ccc(Cl)cc1

# Tested on: Mus musculus
# Experiment: Reduction of amyloid beta levels in Tg2576 beta-APP-Swedish transgenic mouse at 200 umol/kg, po after 3 hrs
# Type: functional
# Design: scale not given: the % may be the effect or the level left
# Settings: not given
# In short: (§1)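 Tg2576 βAPP-Swedish transgenic mice received a single oral dose of 200 µmol/kg. At 3 h after dosing, brain Aβ was measured as percent reduction, and compound concentrations were measured in plasma and brain in nM, reported as mean ± deviation.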
row,SMILES,Activity [%]
1,C[C@H](CCCN(C)S(C)(=O)=O)N(c1cc(Cl)ccc1CO)S(=O)(=O)c1ccc(Cl)cc1,27
2,C[C@H](CCCn1cnnn1)N(c1cc(Cl)ccc1CO)S(=O)(=O)c1ccc(Cl)cc1,41

# Tested on: Plasma
# Experiment: Drug level in Tg2576 beta-APP-Swedish transgenic mouse plasma at 200 umol/kg, po
# Type: ADME, organism-based
# Settings: in vivo
# In short: as §1
row,concentration [µM],SMILES
1,12.3,C[C@H](CCCN(C)S(C)(=O)=O)N(c1cc(Cl)ccc1CO)S(=O)(=O)c1ccc(Cl)cc1
2,5.47,C[C@H](CCCn1cnnn1)N(c1cc(Cl)ccc1CO)S(=O)(=O)c1ccc(Cl)cc1

# Tested on: Brain
# Experiment: Drug level in Tg2576 beta-APP-Swedish transgenic mouse brain at 200 umol/kg, po
# Type: ADME, organism-based
# Settings: in vivo, read-out: Drug uptake
# In short: as §1
row,concentration [µM],SMILES
1,0.759,C[C@H](CCCN(C)S(C)(=O)=O)N(c1cc(Cl)ccc1CO)S(=O)(=O)c1ccc(Cl)cc1
2,1.16,C[C@H](CCCn1cnnn1)N(c1cc(Cl)ccc1CO)S(=O)(=O)c1ccc(Cl)cc1
